Most compounds without a hit are left out; they make up all but 1.8% or so of the library.
CHRM5 agonist: agonists of human muscarinic M5 receptor (CHRM5). CHO-K1 hM5 cells, Fluo-8 calcium fluorescence; 0% DMSO wells, 100% maximal acetylcholine response. 360,000 tested, 0.19% active. P08912. AID 624037. activation, % at 3 µM;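 active = activation above the run's mean over test compounds plus 3 SD, cut at about 23% in these data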;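 also: signal is peak over basal fluorescence ratio across the kinetic read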
Target sequence (P08912 whole entry, looked up): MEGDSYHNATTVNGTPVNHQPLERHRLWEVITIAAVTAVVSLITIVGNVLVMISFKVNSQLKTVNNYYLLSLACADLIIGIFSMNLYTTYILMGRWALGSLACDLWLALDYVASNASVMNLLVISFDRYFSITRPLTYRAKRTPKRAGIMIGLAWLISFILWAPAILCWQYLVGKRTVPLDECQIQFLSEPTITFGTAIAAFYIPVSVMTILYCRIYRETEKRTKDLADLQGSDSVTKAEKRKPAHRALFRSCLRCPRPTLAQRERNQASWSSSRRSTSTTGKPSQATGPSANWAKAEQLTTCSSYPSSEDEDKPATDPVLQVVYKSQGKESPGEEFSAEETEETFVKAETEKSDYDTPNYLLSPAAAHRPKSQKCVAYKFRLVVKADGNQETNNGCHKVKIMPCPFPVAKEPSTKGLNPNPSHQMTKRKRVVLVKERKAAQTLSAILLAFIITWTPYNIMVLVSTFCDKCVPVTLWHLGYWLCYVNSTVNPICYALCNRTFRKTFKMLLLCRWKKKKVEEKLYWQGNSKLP
CHRM5 antagonist: antagonists of human muscarinic M5 receptor (CHRM5); P08912; inhibition, % at 3 µM; 360,000 tested, 0.59% active; CHO-hM5 cells, Fluo-8 calcium fluorescence, ACh EC80;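 active = inhibition above a per-plate cutoff, the mean of that plate's test compounds plus 3 SD, cut at about 27% in these data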;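 also: 0% = acetylcholine EC80 with DMSO and 100% = DMSO without agonist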
CHRM4 agonist: CHRM4 agonism in calcium assay | P08173 | CHO-K1 hM4/Gqi5, Fluo-8 calcium fluorescence; vehicle 0%, full acetylcholine response 100% | activation, % at 3 µM | 360,000 tested, 0.14% active | AID 624127;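 active = activation above the run mean over all test wells plus 3 SD, cut at about 32% in these data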;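 also: peak over basal fluorescence ratio per well then scaled between controls; 0% = DMSO wells and 100% = acetylcholine at EC100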
M5 PAM: potentiates acetylcholine response at human M5 receptor; 360,000 tested, 0.3% active; AID 624038; activation, % at 3 µM; P08912; CHO-K1 hM5, Fluo-8 calcium, ACh EC20 PAM; 0% = ACh EC20, 100% = ACh EC100;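 active = activation above the run cutoff, the mean activation of all test compounds plus 3 SD, cut at about 18% in these data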
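System: CHO-K1 hM5 cells. Reagent: acetylcholine, EC20 level. Compound dosing: single dose, 3 µM nominal final test concentration. Timing: Post-acetylcholine fluorescence recording 140 s. Detection: Fluo-8 calcium fluorescence. Read-out: % activation, ACh-normalized. Benchmarks: ACh EC20 and EC100 wells. Repeats: singlicate, one well per test compound.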
CHRM4 PAM: positive allosteric modulators of human muscarinic M4 receptor; activation, % at 3 µM; P08173; AID 624126; CHO-K1 hM4/Gqi5, Fluo-8 calcium fluorescence, ACh EC20; 0% = ACh EC20, 100% = maximal ACh; 360,000 tested, 0.4% active;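 active = activation above its plate's cutoff, the mean activation of sample wells plus 3 SD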
M4 antag: antagonists of human muscarinic M4 receptor (CHRM4); 360,000 tested, 0.73% active; inhibition, % at 3 µM; P08173; CHO-hM4 cells, ACh EC80, Fluo-8 calcium fluorescence;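 active = inhibition above its plate's cutoff, the mean inhibition of sample wells plus 3 SD, cut at about 27% in these data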;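 also: 0% = acetylcholine EC80 with DMSO and 100% = DMSO without agonist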
The depositor's hits bear a star.

SMILES | CHRM5 agonist | CHRM5 antagonist | CHRM4 agonist | M5 PAM | CHRM4 PAM | M4 antag
O=C(NNC(=O)c1cccc2ccccc12)c1ccccc1O | -1 | 7 | 7 | -1 | 17* | -14
O=C(CCN=C1NS(=O)(=O)c2ccccc21)OCc1nnc(-c2ccc([N+](=O)[O-])cc2)o1 | -1 | 2 | 2 | 6 | 5 | 5
CC(=O)c1ccc(NC(=O)CSc2ccc(-c3sc(C)nc3C)nn2)cc1 | 3 | 32* | 24 | -17 | -8 | 3
O=C(N/N=C/c1ccccc1)c1ccc(NC(=O)c2ccc(F)cc2)cc1 | 0 | 17 | 13 | 20* | 24* | 16
Cc1c(C(=O)NCCCn2ccnc2)oc2ccccc12 | -3 | -5 | 1 | 18* | 2 | -2
CC1CC(C)CN(c2ncc3c(n2)CC(c2ccccc2Cl)CC3=O)C1 (centres undefined) | 1 | -8 | 0 | 7 | 7 | 16
C[C@@H]1CCCCO[C@@H](CN(C)S(=O)(=O)c2ccc(Cl)cc2)[C@@H](C)CN([C@H](C)CO)C(=O)c2cc(N(C)C)ccc2O1 | -1 | 1 | 0 | 5 | 18* | -22
COc1cc(CCC(=O)OCC(=O)Nc2ncc(Cl)cc2Cl)cc(OC)c1OC | -1 | 13 | 2 | 1 | 16 | 6
CN(Cc1ccccc1)C(=O)c1ccc(NC(=O)Cc2ccc([N+](=O)[O-])cc2)cc1 | 26* | 2 | 13 | 14 | -3 | 1
CN(CC1COCCO1)C(=O)c1cc(COc2c(F)cccc2F)on1 (centres undefined) | 0 | 0 | 3 | 0 | 23* | 2
O=C(CCCN1C(=O)c2ccccc2C1=O)Nc1ccc(S(=O)(=O)N2CCOCC2)cc1 | -4 | 7 | 2 | -6 | 11 | 28*
CCC(C)[C@@H](C(=O)Nc1ccc2c(c1)OCO2)N1Cc2ccccc2C1=O (some centres undefined) | -2 | 0 | -2 | -3 | 19* | -19
COc1cc2c(cc1NC(=O)C(C)Sc1ccc(NC(C)=O)cc1)oc1ccccc12 (centres undefined) | 6 | 30* | 15 | -18 | -14 | 18
CSc1nc2ccccc2n1Cc1c(Cl)cccc1Cl | -12 | 10 | 1 | 21* | -12 | -2
O=C(CN1CCC(NC(=O)c2cccc(F)c2)CC1)NCc1cccs1 | -1 | 17 | 3 | -1 | 24* | -3
Cc1oc2c(CN3CCC(C)CC3)c(O)ccc2c(=O)c1-c1ccccc1 | -5 | 11 | 0 | 0 | -5 | 13
COc1ccc(C(=O)N/C(=C/c2cccnc2)C(=O)N2CCN(C)CC2)cc1OC | -2 | -5 | 0 | 7 | 5 | -4
Cc1ccc(NC(=S)NCc2ccc(S(N)(=O)=O)cc2)c(C)c1 | 2 | -2 | 1 | 1 | 7 | 28*
COc1ccc(N2CCN(CCCn3cnc4c(OC)ncnc43)CC2)cc1 | -2 | 5 | 1 | -1 | -2 | -11
CCOc1ccc(NC(=O)NNC(=O)COc2ccc3ccccc3c2)cc1 | 2 | 22 | 1 | 34* | 1 | -5
Cc1noc(C)c1S(=O)(=O)Nc1ccc(C(=O)N2CCc3ccccc3C2)cc1 | -2 | -18 | 3 | 20* | -1 | -1
Cc1ccc(CSCC(=O)N(CCC(C)C)c2c(N)n(Cc3ccccc3)c(=O)[nH]c2=O)cc1 | 2 | 8 | 1 | 3 | 9 | -4
Cc1ccc(NC(=O)CCC(=O)N/N=C/C=C/c2ccccc2)cc1 | -5 | 16 | 0 | -5 | -2 | 0
CC(=O)N1CCOc2ccc(S(=O)(=O)NCC3CCC(C(=O)NCCC(C)C)CC3)cc21 (centres undefined) | -5 | -3 | 3 | 4 | 16* | 3
CCCN1C2=C(C(=O)CC(C)(C)C2)C(c2ccc(F)cc2)C2=C1c1ccccc1C2=O (centres undefined) | 0 | -4 | -1 | 11 | 30* | -4
SMILES | CHRM5 agonist | CHRM5 antagonist | CHRM4 agonist | M5 PAM | CHRM4 PAM | M4 antag
CN1C(=O)[C@H]2[C@@H](c3ccc(C(F)(F)F)cc3)N[C@]3(CCCN(Cc4cccn4C)C3=O)[C@H]2C1=O | 0 | -8 | 0 | -3 | -1 | -8
O=C(Nc1cccc(Cl)c1)Nc1csc([N+](=O)[O-])c1 | 2 | 28* | 15 | -26 | 6 | 19
Cc1cccc2c1N(CCCOc1ccc(C(C)(C)C)cc1)C(=O)C2=O | 7 | -2 | 1 | -4 | 2 | -4
CC1CCC(C(C)C)C(OC(=O)C[n+]2cccc(C(N)=O)c2)C1 (centres undefined) | -13 | 4 | 0 | -8 | 11 | -11
C[C@H](CO)N1C[C@H](C)[C@H](CN(C)S(=O)(=O)c2ccccc2)Oc2ccc(NC(=O)NC3CCCCC3)cc2CC1=O | -3 | 14 | 0 | -2 | -17 | 99*
CCCC(C)C(=O)Nc1ncc(S(=O)(=O)c2ccc([N+](=O)[O-])cc2)s1 (centres undefined) | 49* | 10 | 67* | -4 | -7 | 11
CCOC(=O)C1ON2CCCCC2C1(O)C(F)(F)F (centres undefined) | -2 | -8 | 0 | 0 | -1 | -10
Cc1cc(C)n(-c2ccc([N+](=O)[O-])cc2)n1 | -8 | -10 | 0 | 2 | 1 | -25
CCSc1nnc(NC(=O)CSc2nc3c(c(=O)n2CCOC)SC(C)C3)s1 (centres undefined) | 0 | 2 | 0 | -8 | -12 | 32*
Clc1ccc(C[n+]2csc3ccccc32)cc1 | 18 | 9 | 0 | 15 | -8 | 9
COC(=O)C1=C(C)NC2=C(C(=O)CCC2)C1c1ccc(-c2ccsc2C(=O)OC)o1 (centres undefined) | 9 | 12 | 37* | -12 | -29 | 4
COc1ccc(CCNC(=O)c2ccc(CN3CCC(Cc4ccccc4)CC3)cc2)cc1 | -7 | 5 | 4 | -8 | -10 | -5
O=C(c1ccc(F)cc1)N1CCN(c2cc(=O)[nH]nc2-c2ccccc2)CC1 | 1 | -6 | 0 | 2 | 1 | -9
Cc1ccc(NC(=S)NC(NC(=O)c2ccccc2)C(Cl)(Cl)Cl)c(C)c1 (centres undefined) | 6 | 13 | 8 | -17 | 12 | -24
O=C(NCCN1CCC(n2c(=O)[nH]c3ccccc32)CC1)c1ccc(C(F)(F)F)cc1C(F)(F)F | 4 | 19 | 15 | -19 | -7 | 11

Assay outcomes as filed in PubChem BioAssay.
